Legend:
zebrafish larvae [1] = test: ISO-induced tachycardia model in zebrafish larvae; assay type: in vivo; details: 100 μM; 10 μM ISO 100 min; zebrafish larvae 3–4 dpf
NaV1.5 F1760A = NaV1.5 F1760A (Homo sapiens, UniProt Q14524, F1760A); test: Whole-cell patch-clamp of NaV1.5 F1760A mutant in HEK293T cells; assay type: cell-based; details: HEK-293T, read-out: inhibition rate, NaV1.5 F1760A
NaV1.5 V405A = NaV1.5 V405A (Homo sapiens, UniProt Q14524, V405A); test: Whole-cell patch-clamp of NaV1.5 V405A mutant in HEK293T cells; assay type: cell-based; details: HEK-293T, read-out: inhibition rate, NaV1.5 V405A
zebrafish larvae [2] = test: Heart rate recording in zebrafish larvae; assay type: in vivo; details: 10 μM
NaV1.5 channels = NaV1.5 channels (Homo sapiens, UniProt Q14524); test: Whole-cell patch-clamp recording of NaV1.5 currents in HEK293T cells; assay type: cell-based; details: HEK-293T, read-out: inhibition rate, NaV1.5 WT, 100 μM
[3] = tested on: Na+ current in primary ventricular myocytes; test: Voltage-gated Na+ current in rat primary ventricular myocytes; assay type: cell-based; details: 10 µM; rat primary cardiomyocytes; 365 vs 480 nm
Procedure, shortened: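 Ventricular myocytes from 1–2-day-old Sprague-Dawley rats, dissociated with 0.05% trypsin and 0.1% collagenase II, with fibroblasts removed by 2 h pre-plating. Cultured in DMEM with 10% FBS at 37 °C. Whole-cell voltage clamp followed the HEK293T Na+ protocol (hold −120 mV, 50 ms step to −20 mV).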

NaV1.5 F1760A, sequence (Q14524 whole entry F1760A): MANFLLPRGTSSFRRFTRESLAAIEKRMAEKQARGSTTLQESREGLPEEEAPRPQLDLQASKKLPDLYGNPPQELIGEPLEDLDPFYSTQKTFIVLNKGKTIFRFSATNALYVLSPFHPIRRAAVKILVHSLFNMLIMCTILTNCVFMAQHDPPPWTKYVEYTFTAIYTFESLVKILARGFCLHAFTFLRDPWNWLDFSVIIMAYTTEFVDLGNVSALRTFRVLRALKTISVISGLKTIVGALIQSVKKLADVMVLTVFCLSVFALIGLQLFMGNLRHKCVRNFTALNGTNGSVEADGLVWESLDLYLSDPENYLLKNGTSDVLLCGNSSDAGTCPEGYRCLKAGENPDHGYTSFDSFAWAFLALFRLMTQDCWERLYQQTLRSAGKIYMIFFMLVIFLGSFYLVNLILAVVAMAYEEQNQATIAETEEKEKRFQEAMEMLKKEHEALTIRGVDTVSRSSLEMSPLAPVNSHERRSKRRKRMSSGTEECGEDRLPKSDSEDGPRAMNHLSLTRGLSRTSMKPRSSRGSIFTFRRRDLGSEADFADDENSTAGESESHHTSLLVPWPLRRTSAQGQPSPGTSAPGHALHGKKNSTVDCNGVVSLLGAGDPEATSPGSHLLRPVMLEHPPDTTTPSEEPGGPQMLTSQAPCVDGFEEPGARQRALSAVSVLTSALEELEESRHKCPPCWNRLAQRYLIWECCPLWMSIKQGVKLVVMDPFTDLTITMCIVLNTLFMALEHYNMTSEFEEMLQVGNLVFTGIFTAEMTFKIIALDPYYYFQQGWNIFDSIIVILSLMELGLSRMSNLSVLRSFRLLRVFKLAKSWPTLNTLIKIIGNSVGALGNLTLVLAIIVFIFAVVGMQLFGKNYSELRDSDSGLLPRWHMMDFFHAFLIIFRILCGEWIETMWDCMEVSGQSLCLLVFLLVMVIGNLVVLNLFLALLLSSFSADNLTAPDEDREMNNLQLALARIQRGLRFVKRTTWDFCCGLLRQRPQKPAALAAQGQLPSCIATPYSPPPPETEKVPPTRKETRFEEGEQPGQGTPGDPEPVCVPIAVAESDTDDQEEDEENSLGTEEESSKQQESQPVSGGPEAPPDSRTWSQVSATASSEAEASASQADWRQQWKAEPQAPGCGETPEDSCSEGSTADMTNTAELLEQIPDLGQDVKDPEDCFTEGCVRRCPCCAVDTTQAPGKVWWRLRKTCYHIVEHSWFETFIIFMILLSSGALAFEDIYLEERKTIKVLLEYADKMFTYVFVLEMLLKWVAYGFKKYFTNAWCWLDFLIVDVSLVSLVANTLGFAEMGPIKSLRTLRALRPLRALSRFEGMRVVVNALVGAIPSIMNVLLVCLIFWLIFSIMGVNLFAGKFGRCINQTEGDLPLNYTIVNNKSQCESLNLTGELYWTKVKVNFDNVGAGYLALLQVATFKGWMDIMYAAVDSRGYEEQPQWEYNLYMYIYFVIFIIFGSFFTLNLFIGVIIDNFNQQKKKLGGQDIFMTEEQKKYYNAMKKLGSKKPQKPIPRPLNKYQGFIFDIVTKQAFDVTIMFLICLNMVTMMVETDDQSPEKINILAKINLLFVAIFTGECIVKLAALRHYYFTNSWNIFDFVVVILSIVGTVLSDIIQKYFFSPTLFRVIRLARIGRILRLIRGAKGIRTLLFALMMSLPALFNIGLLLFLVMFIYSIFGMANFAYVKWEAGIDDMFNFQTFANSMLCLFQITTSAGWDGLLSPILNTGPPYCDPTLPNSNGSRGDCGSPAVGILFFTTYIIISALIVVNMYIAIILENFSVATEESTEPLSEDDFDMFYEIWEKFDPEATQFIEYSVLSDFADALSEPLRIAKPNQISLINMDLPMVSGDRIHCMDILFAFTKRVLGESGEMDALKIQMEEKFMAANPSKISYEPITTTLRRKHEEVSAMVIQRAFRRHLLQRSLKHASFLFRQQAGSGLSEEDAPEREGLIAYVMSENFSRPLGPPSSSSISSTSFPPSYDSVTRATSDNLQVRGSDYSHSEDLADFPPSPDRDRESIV
NaV1.5 V405A, sequence (Q14524 whole entry V405A): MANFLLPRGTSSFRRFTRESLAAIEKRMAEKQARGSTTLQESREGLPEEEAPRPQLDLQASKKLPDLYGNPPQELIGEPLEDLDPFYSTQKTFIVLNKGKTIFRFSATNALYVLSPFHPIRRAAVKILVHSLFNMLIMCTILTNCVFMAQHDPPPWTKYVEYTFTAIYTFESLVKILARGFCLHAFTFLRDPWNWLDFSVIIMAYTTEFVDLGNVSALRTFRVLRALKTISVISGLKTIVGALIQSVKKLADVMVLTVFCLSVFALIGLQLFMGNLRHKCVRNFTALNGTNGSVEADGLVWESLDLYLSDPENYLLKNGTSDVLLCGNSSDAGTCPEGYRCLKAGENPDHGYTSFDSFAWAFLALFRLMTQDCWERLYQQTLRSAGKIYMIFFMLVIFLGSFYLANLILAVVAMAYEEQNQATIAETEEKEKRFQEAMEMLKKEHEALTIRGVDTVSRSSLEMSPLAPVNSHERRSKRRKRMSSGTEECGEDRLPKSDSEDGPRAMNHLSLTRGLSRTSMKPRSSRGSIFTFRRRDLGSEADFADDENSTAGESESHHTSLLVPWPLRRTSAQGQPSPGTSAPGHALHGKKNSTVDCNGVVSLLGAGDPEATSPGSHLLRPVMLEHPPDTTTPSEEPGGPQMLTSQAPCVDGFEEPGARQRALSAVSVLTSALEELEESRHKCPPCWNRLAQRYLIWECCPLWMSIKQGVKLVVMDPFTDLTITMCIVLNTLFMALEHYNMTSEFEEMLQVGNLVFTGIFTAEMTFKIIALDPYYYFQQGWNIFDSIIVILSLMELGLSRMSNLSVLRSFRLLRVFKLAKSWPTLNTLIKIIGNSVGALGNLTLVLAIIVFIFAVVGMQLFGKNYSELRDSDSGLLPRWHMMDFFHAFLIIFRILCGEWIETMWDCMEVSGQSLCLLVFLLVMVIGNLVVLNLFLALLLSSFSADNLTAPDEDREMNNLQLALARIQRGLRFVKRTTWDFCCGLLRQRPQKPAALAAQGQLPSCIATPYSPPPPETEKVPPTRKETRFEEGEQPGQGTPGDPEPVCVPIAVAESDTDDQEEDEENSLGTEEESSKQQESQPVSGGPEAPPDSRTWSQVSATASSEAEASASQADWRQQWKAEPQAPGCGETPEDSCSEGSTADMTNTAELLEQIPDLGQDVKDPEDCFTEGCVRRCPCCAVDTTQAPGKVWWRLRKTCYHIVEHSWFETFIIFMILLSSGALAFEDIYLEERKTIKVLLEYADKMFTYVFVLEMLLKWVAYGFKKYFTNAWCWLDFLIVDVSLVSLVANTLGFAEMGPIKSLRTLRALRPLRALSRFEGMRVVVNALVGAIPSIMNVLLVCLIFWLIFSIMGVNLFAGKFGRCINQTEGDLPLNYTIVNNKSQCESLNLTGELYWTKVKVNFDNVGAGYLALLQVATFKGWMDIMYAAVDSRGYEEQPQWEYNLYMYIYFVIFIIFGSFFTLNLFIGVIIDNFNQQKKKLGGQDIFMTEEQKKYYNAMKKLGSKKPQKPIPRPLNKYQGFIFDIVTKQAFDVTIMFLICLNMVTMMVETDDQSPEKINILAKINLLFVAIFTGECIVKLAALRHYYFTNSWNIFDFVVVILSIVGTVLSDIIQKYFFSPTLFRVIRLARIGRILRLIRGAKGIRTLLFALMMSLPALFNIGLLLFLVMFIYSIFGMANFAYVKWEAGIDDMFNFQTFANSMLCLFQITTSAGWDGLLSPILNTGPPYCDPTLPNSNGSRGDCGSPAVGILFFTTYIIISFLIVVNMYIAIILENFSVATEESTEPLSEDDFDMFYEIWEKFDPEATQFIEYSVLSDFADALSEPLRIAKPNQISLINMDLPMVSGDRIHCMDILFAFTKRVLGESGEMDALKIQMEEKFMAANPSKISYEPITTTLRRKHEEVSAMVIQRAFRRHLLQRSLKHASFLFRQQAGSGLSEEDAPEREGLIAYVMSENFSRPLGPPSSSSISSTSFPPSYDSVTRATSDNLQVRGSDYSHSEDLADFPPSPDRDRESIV

For `C=C[C@H]1C[N@@]2CC[C@H]1C[C@@H]2[C@@H](O)c1ccnc2ccc(OC)cc12` [Quinidine, quinidine], the “effect on heart rate in ISO-pretreated larvae” value (zebrafish larvae [1]) was “markedly attenuate heart rate”, the inhibition at 100 µM (NaV1.5 F1760A) was 32.6 ± 1.8% and the inhibition at 100 µM (NaV1.5 V405A) was 51.2 ± 2.3%. For the same molecule, the “heart rate normalized to control in dark” value (zebrafish larvae [2]; soaking 1-[…] in the dark, zebrafish larvae 2 dpf) was 90.8 ± 1.4%, the “heart rate normalized to control in dark” value (zebrafish larvae [2]; 365 nm followed by 480 nm illumination, 5 min each) was 91.6 ± 1.3% and the “heart rate normalized to control in dark” value (zebrafish larvae [2]; after 365 nm illumination for 5 min) was 93.9 ± 0.9%. For the same molecule, the inhibition at 100 µM (NaV1.5 channels) was 77.6 ± 3.2% and the “photoswitching efficacy (optical control), Na+ current” value [3] was 0.8 ± 0.8%.

From article PMC13103313 (Nature Communications, 2026)
